Here are results for 13 molecules from ChEMBL document CHEMBL5321206, “New amidine-benzenesulfonamides as iNOS inhibitors for the therapy of the triple negative breast cancer” (Eur J Med Chem, 2023).

pEC50, pIC50: −log10 of the molar value. The source made the active and inactive calls. No cut-off for these calls is given here.

The target in series [1] is T1, Nitric oxide synthase, inducible (Homo sapiens, UniProt P35228). The experiment in a line: Inhibition of N-terminal his6-tagged recombinant human iNOS expressed in Escherichia coli at 1 uM preincubated for 15 mins followed by NADPH addition and measured after 30 mins by HPLC analysis relative to control. Conditions: time 45.0 min. The procedure, abridged:
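Recombinant human iNOS in 100 mM HEPES pH 7.4 with 0.1 mM CaCl2, 1 mM DTT, 0.5 mg/mL BSA, 10 μM FMN, 10 μM FAD, 30 μM BH4, 10 μg/mL calmodulin and 10 μM L-Arg. Compound pre-incubated 15 min at 37 °C. NADPH added to start the reaction, run 30 min at 37 °C, stopped with cold CH3CN. Product measured by OPA/NAC derivatization and fluorescence HPLC (ex 335/em 439 nm). […] IC50 from seven concentrations in triplicate, mean ± SD.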

Series [2] deals with T2, Nitric oxide synthase 3 (Bos taurus) (UniProt P29473).
T2 sequence (whole entry): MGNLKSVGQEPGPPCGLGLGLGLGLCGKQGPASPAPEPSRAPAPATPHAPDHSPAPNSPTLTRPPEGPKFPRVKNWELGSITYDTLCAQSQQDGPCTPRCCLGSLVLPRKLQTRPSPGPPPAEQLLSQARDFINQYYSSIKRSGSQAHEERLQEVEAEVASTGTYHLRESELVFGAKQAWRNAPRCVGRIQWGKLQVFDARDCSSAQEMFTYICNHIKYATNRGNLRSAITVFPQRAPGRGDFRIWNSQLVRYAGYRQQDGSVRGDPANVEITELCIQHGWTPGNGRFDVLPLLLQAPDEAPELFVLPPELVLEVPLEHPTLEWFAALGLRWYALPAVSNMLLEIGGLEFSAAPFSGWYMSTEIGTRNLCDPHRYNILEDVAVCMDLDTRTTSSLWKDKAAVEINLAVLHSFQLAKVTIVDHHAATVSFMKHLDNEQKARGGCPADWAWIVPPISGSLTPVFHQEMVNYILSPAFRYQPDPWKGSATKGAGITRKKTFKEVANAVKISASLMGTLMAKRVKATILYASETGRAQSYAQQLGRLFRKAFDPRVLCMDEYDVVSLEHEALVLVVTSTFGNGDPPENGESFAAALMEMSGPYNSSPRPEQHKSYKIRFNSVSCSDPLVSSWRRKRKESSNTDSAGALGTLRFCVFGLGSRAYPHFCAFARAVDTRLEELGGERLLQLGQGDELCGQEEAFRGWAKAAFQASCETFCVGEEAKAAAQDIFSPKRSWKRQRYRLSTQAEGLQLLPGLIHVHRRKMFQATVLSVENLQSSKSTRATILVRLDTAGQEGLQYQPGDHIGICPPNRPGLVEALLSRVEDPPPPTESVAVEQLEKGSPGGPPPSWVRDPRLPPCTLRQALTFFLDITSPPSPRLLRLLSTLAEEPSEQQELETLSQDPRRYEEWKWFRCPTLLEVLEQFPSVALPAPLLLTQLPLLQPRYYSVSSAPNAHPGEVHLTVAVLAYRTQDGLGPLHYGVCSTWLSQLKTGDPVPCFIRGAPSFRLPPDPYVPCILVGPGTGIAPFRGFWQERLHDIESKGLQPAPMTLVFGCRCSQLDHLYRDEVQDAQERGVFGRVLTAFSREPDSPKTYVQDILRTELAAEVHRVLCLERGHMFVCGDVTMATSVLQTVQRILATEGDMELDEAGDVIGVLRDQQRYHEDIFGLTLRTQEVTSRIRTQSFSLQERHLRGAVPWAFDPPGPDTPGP
As to the kind of experiment: Inhibition of full length N-terminal his-tagged bovine eNOS (2 to 1205 residues) expressed in Escherichia coli at 10 uM preincubated for 15 mins followed by NADPH addition and measured after 30 mins by HPLC analysis relative to control. Conditions: time 45.0 min. The procedure, abridged: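 Recombinant bovine eNOS in HEPES buffer with 2 mM CaCl2 plus the same cofactor mix as the iNOS assay (DTT, BSA, FMN, FAD, BH4, calmodulin, 10 μM L-Arg). Compound pre-incubated 15 min at 37 °C. NADPH-started reaction run 30 min at 37 °C, quenched with cold CH3CN. Read by OPA/NAC fluorescence HPLC. […] IC50 from seven concentrations in triplicate.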

In series [3] the target is T1, Nitric oxide synthase, inducible. The experiment in a line: Inhibition of iNOS (unknown origin).
Series [4] deals with MDA-MB-231. As to the kind of experiment: Inhibition of cell migration in human MDA-MB-231 cells assessed as reduction in wound closure incubated for 24 hrs by microscopic analysis. In kind it is functional. Also noted: scale not given: the % may be the effect or the level left. The essentials:
(§1)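 MDA-MB-231 cells seeded 20×10^4 cells/well, incubated 12 h, then serum-starved (1% FBS) for 24 h. Monolayer scratched with a pipette tip, washed with PBS and treated at 25 μM in starvation medium, with 0.1% DMSO as control. Wound imaged at 0 and 24 h (4× objective). Wound area measured to give percent closure.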

A short description of series [5]: Metabolic stability in rat liver microsome assessed as half life pretreated for 5 mins followed by NADPH and measured after 60 mins by HPLC analysis. It is filed as ADME. Conditions: liver microsomes, time 65 min. The procedure, abridged: (§2)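 Compound from 2 mM DMSO stock diluted in PBS with Sprague–Dawley rat liver microsomes and warmed 5 min at 37 °C. NADPH (10 mM stock) added, incubated 60 min at 37 °C, quenched with cold CH3CN and centrifuged. At least three repeats, verapamil as positive control. CLint scaled using 45 mg microsomal protein/g liver and 40 g liver/kg body weight.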
(Microsomes from liver hold many membrane-bound enzymes, among them those of drug oxidation.)

Series [6] concerns MCF-12A. As to the kind of experiment: Antiproliferative activity against human MCF-12A cells assessed as reduction in cell viability measured after 5 days by PrestoBlue reagent based assay. In kind it is functional. Conditions: 120 h. The essentials: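 MCF-12A cells (DMEM/F12 1:1, 5% equine serum, EGF, hydrocortisone, cholera toxin, insulin) seeded 2000 cells/well, grown 24 h, then exposed 5 days to 0.001–100 μM in triplicate. Read with PrestoBlue (10% v/v, 120 min), ex 540/em 590 nm. Normalized to 0.1% DMSO controls. EC50 from sigmoidal variable-slope fit, mean ± SD of 3 independent experiments.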

Series [7] deals with MDA-MB-231. As to the kind of experiment: Antiproliferative activity against human MDA-MB-231 cells assessed as reduction in cell viability measured after 5 days by PrestoBlue reagent based assay. In kind it is functional. Conditions: MDA-MB-231, 120 h. The procedure, abridged: (§3)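 MDA-MB-231 cells grown in DMEM with 10% FBS and 2 mM L-glutamine. Seeded 2000 cells/well, grown 24 h, then treated 5 days over 0.001–100 μM in triplicate wells. Read with PrestoBlue (10% v/v, 120 min), fluorescence ex 540/em 590 nm. Normalized to 0.1% DMSO controls. EC50 from sigmoidal variable-slope fit, mean ± SD, n = 3 independent experiments.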

In series [8] the test system is MCF-12A. The experiment in a line: Antiproliferative activity against human MCF-12A cells assessed as reduction in cell viability at 50 uM measured after 5 days by PrestoBlue reagent based assay relative to control. The note with it: time 5 day. In kind it is functional. The procedure, abridged:
(§4)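 MCF-12A cells grown in DMEM/F12 (1:1) with 5% equine serum, EGF, hydrocortisone, cholera toxin and insulin, at 37 °C and 5% CO2. Seeded 2000 cells/well in triplicate and grown 24 h, then treated 5 days. Read with PrestoBlue (10% v/v, 120 min), fluorescence ex 540/em 590 nm. Viability normalized to 0.1% DMSO-treated cells (100%).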

Series [9] can be described thus: Metabolic stability in rat liver microsome assessed as hepatic clearance pretreated for 5 mins followed by NADPH and measured after 60 mins by HPLC analysis. In kind it is ADME. The note with it: liver microsomes, time 65 min. The essentials:
as §2

Another series deals with T3, Nitric oxide synthase 3 (Bos taurus, UniProt P29473).
T3 sequence (P29473 whole entry): T2 sequence (whole entry)
As to the kind of experiment: Inhibition of full length N-terminal his-tagged bovine eNOS (2 to 1205 residues) expressed in Escherichia coli preincubated for 15 mins followed by NADPH addition and measured after 30 mins by HPLC analysis. The procedure, abridged:
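Recombinant bovine eNOS in HEPES buffer with 2 mM CaCl2 plus the same cofactor mix as the iNOS assay (DTT, BSA, FMN, FAD, BH4, calmodulin, 10 μM L-Arg). NADPH-started reaction run 30 min at 37 °C, quenched with cold CH3CN. Read by OPA/NAC fluorescence HPLC. IC50 from seven concentrations in triplicate.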

The subject of another series is MDA-MB-231 (human). As to the kind of experiment: Potency index, ratio of 1400W EC50 to test compound EC50 for antiproliferative activity against human MDA-MB-231 cells assessed as reduction in cell viability measured after 5 days by PrestoBlue reagent based assay. The note with it: time 5 day.
The subject of series [10] is MDA-MB-231. The experiment in a line: Inhibition of cell migration in human MDA-MB-231 cells assessed as reduction in cell motility incubated for 24 hrs by scratch wound healing assay. In kind it is functional, cell-based. The procedure, abridged:
as §1

For series [11], the target named is T1, Nitric oxide synthase, inducible. The experiment in a line: Inhibition of N-terminal his6-tagged recombinant human iNOS expressed in Escherichia coli preincubated for 15 mins followed by NADPH addition and measured after 30 mins by HPLC analysis. The essentials:
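Recombinant human iNOS in 100 mM HEPES pH 7.4 with 0.1 mM CaCl2, 1 mM DTT, 0.5 mg/mL BSA, 10 μM FMN, 10 μM FAD, 30 μM BH4, 10 μg/mL calmodulin and 10 μM L-Arg. NADPH added to start the reaction, run 30 min at 37 °C, stopped with cold CH3CN. IC50 from seven concentrations in triplicate, mean ± SD.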

Series [12] deals with MCF-12A. As to the kind of experiment: Antiproliferative activity against human MCF-12A cells assessed as reduction in cell viability at 25 uM measured after 5 days by PrestoBlue reagent based assay relative to control. It is filed as functional. The note with it: time 5.0 day. The essentials: as §4
The test system of series [13] is MDA-MB-231. The experiment in a line: Antiproliferative activity against human MDA-MB-231 cells assessed as reduction in cell viability upto 100 uM measured after 5 days by PrestoBlue reagent based assay. It is filed as functional. The note with it: time 5.0 day. The essentials: as §3

T1 sequence (P35228 whole entry): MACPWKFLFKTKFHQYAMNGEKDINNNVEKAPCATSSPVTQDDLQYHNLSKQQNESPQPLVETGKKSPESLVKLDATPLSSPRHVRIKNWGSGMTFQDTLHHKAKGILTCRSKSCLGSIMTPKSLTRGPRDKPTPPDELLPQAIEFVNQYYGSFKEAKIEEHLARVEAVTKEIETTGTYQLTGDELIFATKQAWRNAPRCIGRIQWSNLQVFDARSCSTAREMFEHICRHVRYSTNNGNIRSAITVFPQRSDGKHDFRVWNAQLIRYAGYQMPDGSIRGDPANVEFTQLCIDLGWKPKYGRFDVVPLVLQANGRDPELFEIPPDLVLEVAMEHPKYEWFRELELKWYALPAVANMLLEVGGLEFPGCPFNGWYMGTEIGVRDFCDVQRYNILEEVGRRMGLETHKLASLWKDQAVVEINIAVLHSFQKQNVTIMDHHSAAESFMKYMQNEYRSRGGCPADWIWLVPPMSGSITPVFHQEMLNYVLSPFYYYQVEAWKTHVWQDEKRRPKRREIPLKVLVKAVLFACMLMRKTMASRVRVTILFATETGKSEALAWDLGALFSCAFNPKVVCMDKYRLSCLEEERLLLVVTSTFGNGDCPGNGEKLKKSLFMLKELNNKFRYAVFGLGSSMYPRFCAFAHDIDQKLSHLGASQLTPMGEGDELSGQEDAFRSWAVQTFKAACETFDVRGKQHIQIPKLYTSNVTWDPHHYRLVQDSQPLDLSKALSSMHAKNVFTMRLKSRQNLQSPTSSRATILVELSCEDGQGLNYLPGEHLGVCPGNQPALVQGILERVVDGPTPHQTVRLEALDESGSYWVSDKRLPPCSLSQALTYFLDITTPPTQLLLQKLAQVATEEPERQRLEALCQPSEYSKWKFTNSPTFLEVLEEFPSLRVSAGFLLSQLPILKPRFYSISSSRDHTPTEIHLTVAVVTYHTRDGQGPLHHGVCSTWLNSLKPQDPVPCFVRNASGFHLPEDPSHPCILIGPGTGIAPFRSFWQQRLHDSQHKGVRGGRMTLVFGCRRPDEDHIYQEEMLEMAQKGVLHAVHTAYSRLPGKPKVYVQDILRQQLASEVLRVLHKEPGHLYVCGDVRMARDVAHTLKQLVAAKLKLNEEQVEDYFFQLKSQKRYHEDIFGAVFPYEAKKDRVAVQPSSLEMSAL

As to `CC(=N)NCc1ccc(NS(=O)(=O)c2ccc([N+](=O)[O-])cc2)cc1`, the inhibition result in series [1] and in series [2] was “inactive” in each case.
Take `COC(=O)[C@@H](N)CCCNC(=N)N[N+](=O)[O-]` [L-NAME]: in series [3], the pIC50 (in general, the IC50 on a negative log10 scale, so that one unit is a factor of ten) is 4.87.
On to `Br.Cc1ccc(S(=O)(=O)NCc2cccc(CNC(=N)c3ccccc3)c2)cc1`, for which, in [1], the inhibition (usually the percentage by which the read-out fell short of the control) is 83%. The Activity is given as 15% with MDA-MB-231 [4] and 91% in the series with MCF-12A [8]. The half-life (usually how long it takes for the measured level to halve) in series [5] came to 38 min. For the same molecule, the figures for the pEC50 with MCF-12A [6] and in the series on MDA-MB-231 [7] were 4.10 and 4.61, respectively. For the same molecule, in series [9], the CLint scaled (as a rule, the rate of metabolic loss divided by the concentration) came to 39.6 mL/min/kg. In addition, the figures for the pIC50 (against Nitric oxide synthase 3; in series [11]) were < 4.30 and 7.19, respectively. Further, the “Ratio EC50” value in the series with MDA-MB-231 (human) was 4. The outcome in the series on MDA-MB-231 [10] was Active. For the same molecule, in series [2], the inhibition result was “inactive”. Also, the outcome with MCF-12A [12] was inactive.
As to `N=C(NCc1ccc(NS(=O)(=O)c2ccc([N+](=O)[O-])cc2)cc1)c1ccc(C(F)(F)F)cc1`, the inhibition entry in series [1] and in series [2] was “inactive” in each case.
`Cc1ccc(S(=O)(=O)NCc2cccc(CNC(=N)c3ccc(Cl)cc3)c2)cc1`: the inhibition in series [1] came out at 72%; in [2], 18%.
For `CC(=N)NCc1cccc(CN)c1` [1400W], the pEC50 (usually −log10 of the EC50, conventionally taken in molar units) in the series on MDA-MB-231 [7] was < 4.00.
Take `N=C(NCc1cccc(CNS(=O)(=O)c2ccc([N+](=O)[O-])cc2)c1)c1ccc(Cl)cc1`: the inhibition in series [1] is 65%; in series [2], 19%.
The like results for `N=C(NCc1cccc(CNS(=O)(=O)c2ccc([N+](=O)[O-])cc2)c1)c1ccc(C(F)(F)F)cc1` were, in that order, 72% and 26%.
As to `N=C(NCc1ccc(NS(=O)(=O)c2ccc([N+](=O)[O-])cc2)cc1)c1ccc(Cl)cc1`, the figures for the inhibition in series [1] and in series [2] were 69% and 46%, respectively.
`N=C(NCc1ccc(NS(=O)(=O)c2ccc([N+](=O)[O-])cc2)cc1)c1ccccc1`: in [1], the inhibition is 52%. For the same molecule, the result in the series on MDA-MB-231 [13] was inactive. Moreover, the pEC50 with MDA-MB-231 [7] is < 4.00. Moreover, the pIC50 is < 4.30 at Nitric oxide synthase 3 and 6.08 in series [11]. The inhibition result in series [2] was “inactive”.
Consider `N=C(NCc1cccc(CNS(=O)(=O)c2ccc([N+](=O)[O-])cc2)c1)c1ccccc1`, for which the inhibition in [1] is 71%; in [2], 35%.
For the molecule `Cc1ccc(S(=O)(=O)NCc2cccc(CNC(=N)c3ccc(C(F)(F)F)cc3)c2)cc1`, the inhibition in series [1] was found to be 59%; in series [2] it was 28%.
The like results for `CC(=N)NCc1cccc(CNS(=O)(=O)c2ccc(C)cc2)c1` were, in that order, “inactive” and “inactive”.
